Measured values published in paper PMC3806897 (ACS chemical biology, 2013).

Experiments:
ABHD6 [1] = target: T1, ABHD6 (Mus musculus, UniProt Q8R2Y0); assay: In vitro competitive ABPP with FP-Rh in mouse brain proteome; format: biochemical; conditions: for relative ABHD6 inhibitory potency: JW842 vs JW843, JW651 vs JW814, MJN110 vs all carbamates
T1 sequence (Q8R2Y0 1-336): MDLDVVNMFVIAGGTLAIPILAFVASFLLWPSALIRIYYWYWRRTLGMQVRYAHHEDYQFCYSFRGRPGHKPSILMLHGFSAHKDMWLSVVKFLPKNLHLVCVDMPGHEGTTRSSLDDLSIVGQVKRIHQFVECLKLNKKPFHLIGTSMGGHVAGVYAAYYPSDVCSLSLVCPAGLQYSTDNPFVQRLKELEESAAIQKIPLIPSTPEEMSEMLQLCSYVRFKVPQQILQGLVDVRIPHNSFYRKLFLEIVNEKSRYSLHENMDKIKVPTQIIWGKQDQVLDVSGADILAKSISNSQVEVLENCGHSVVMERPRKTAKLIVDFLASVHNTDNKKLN
How it was run: (§1)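 Mouse brain membrane proteome (1.0 mg/mL) was preincubated with DMSO or test compound (1–100,000 nM) for 30 min at 37 °C. FP-Rh (50 μM stock in DMSO) was added for another 30 min at room temperature, and reactions were quenched with SDS loading buffer. After SDS-PAGE, MAGL, ABHD6 and FAAH activities were quantified from in-gel fluorescent band intensities, from which IC50 values were calculated.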

[2] = tested on: other brain serine hydrolases; assay: In vitro competitive ABPP with FP-Rh, off-target profile; format: biochemical, mouse
How it was run: as §1

MAGL [3] = assay: In vivo competitive ABPP of brain proteomes from treated mice; parameters: species or system mouse
How it was run: (§2)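 C57Bl/6J mice received test compound by oral gavage in PEG300 (1.0–40 mg•kg-1). At 4 h they were anesthetized with isoflurane, killed by cervical dislocation, and tissues were flash-frozen. Brain membrane proteomes were labeled with FP-Rh for 30 min at room temperature, quenched in reducing SDS loading buffer, separated on 10% SDS-PAGE and scanned for in-gel fluorescence.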

ABHD6 [4] = target: T1, ABHD6; assay: as above; conditions: 40 mg•kg^-1 p.o., 4 h
How it was run: as §2

[5] = tested on: brain lipid levels (2-AG, AA, AEA); assay: Brain lipid levels in treated mice; format: in vivo, mouse; conditions: JW651-treated mice, p.o., 4 h
How it was run: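 C57Bl/6J mice were dosed by oral gavage in PEG300 (1.0–40 mg•kg-1). After 4 h they were anesthetized with isoflurane and killed by cervical dislocation. Brains were harvested and flash-frozen in liquid N2. Lipids were measured by LC/MS against commercial standards.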

MAGL [6] = target: T2, MAGL (Mus musculus, UniProt O35678); assay: In vitro competitive ABPP with FP-Rh in mouse brain proteome; format: biochemical; conditions: JW842 vs JW843, JW651 vs JW814; MJN110 vs all carbamates
T2 sequence (O35678 1-303): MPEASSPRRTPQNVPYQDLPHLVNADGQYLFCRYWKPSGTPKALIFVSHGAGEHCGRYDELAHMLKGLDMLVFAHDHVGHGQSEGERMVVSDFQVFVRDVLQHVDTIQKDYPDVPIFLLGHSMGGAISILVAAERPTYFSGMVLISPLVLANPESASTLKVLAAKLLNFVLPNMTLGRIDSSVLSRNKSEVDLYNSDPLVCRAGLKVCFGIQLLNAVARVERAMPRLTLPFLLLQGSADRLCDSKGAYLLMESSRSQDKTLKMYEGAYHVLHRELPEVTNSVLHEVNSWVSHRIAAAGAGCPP
How it was run: as §1

FAAH [7] = target: T3, FAAH (Mus musculus, UniProt O08914); assay: as above; format: biochemical; conditions: 30 min, 37 °C
T3 sequence (O08914 1-579): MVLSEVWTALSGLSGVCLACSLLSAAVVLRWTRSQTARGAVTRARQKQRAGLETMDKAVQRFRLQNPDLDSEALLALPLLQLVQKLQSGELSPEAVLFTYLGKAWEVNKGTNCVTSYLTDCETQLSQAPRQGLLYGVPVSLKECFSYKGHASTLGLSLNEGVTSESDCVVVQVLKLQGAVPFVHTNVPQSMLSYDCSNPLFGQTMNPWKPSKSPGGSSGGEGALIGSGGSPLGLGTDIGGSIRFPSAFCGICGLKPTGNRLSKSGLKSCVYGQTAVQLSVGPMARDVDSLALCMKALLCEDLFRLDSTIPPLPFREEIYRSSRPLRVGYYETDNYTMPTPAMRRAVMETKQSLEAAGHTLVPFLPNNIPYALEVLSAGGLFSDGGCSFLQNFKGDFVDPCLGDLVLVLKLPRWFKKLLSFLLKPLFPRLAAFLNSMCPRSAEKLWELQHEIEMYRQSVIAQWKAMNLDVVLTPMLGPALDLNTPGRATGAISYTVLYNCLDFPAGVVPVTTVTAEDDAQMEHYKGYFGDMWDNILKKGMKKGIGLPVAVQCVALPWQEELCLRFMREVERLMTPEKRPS
How it was run: as §1

FAAH [8] = target: T3, FAAH; assay: In vivo competitive ABPP of brain proteomes from treated mice; conditions: oral, 4 h
How it was run: as §2

FAAH [9] = target: T3, FAAH; assay: In vitro CC-ABPP of mouse brain proteomes; format: biochemical
How it was run: (§3)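 Brain membrane proteome from naïve mice (1.0 mg/mL) was treated with varying concentrations of alkyne carbamate probe for 30 min at 37 °C. A premixed click mixture was added immediately: CuSO4 (50 mM stock), TBTA (1.7 mM stock), freshly prepared TCEP (50 mM stock) and Rh-N3 (1.25 mM stock). Reactions ran 1 h at room temperature, were diluted with SDS loading buffer, and were read by SDS-PAGE in-gel fluorescence.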

carboxylesterases (CESs) = assay: In vivo CC-ABPP of liver proteomes; parameters: species or system mouse; conditions: oral, 1-40 mg•kg^–1, 4 h
How it was run: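 Mice received oral alkyne carbamate probe in PEG300 (1–40 mg•kg-1) for 4 h before livers were harvested and flash-frozen. Liver membrane proteome, with the soluble fraction removed, was diluted to 1.0 mg/mL. It was clicked to Rh-N3 with premixed CuSO4, TBTA and fresh TCEP for 1 h at room temperature, then diluted in SDS loading buffer and resolved by SDS-PAGE for in-gel fluorescence.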

MAGL [10] = assay: In vitro click chemistry; format: biochemical, mouse; conditions: CC-ABPP with Rh-N3, 30 min, 37 °C
How it was run: as §3

mouse brain proteome [11] = assay: In vitro CC-ABPP, background proteome reactivity; format: biochemical
How it was run: as §3

mouse brain proteome [12] = assay: In vivo CC-ABPP of brain proteomes, off-target labeling; conditions: entire tested dose range 1-40 mg•kg^–1 p.o.
MAGL [13] = target: T2, MAGL; assay: In vivo competitive ABPP of liver proteomes; conditions: oral, 1-40 mg•kg^–1, 4 h
How it was run: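 Mice were gavaged orally with test compound in PEG300 (1.0–40 mg•kg-1). After 4 h, animals were killed under isoflurane and livers flash-frozen. Liver membrane proteomes were labeled with FP-Rh for 30 min at room temperature, quenched with reducing SDS loading buffer, resolved on 10% SDS-PAGE and read by in-gel fluorescence scanning.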

brain serine hydrolases = assay: In vivo competitive ABPP of brain proteomes, off-target profile; parameters: species or system mouse; conditions: oral, 1-40 mg•kg^–1, 4 h
How it was run: as §2

SMILES: O=C(OC(C(F)(F)F)C(F)(F)F)N1CCN(C(c2ccc(Cl)cc2)c2ccc(Cl)cc2)CC1 [JW651]
- blockade of ABHD6 (ABHD6 [1]; at 10 μM): partial blockade
- cross-reactivity with other brain serine hydrolases off-targets ([2]; up to 10 μM): did not exhibit cross-reactivity
- detectable off-targets ([2]; up to 100 μM JW651, membrane fraction of mouse brain proteome): ABHD6 being the only detectable off-target
- lowest dose giving near complete / complete inhibition of MAGL in brain (MAGL [3]; C57Bl/6J mice, oral gavage 1.0 to 40 mg•kg^-1, 4 h): 5 mg/kg
- inhibition of ABHD6 in brain (ABHD6 [4]): partial inhibition
- brain levels of N-arachidonoylethanolamide (AEA) [5]: unaffected
- brain levels of arachidonic acid (AA) [5]: concomitant reductions
- elevation of brain levels of 2-AG [5]: 10 fold

SMILES: O=C(Oc1ccc([N+](=O)[O-])cc1)N1CCN(C(c2ccc(Cl)cc2)c2ccc(Cl)cc2)CC1 [JW842]
- relative MAGL inhibitory potency (MAGL [6]): much greater potency
- relative ABHD6 inhibitory potency (ABHD6 [1]): much greater potency

SMILES: C#Cc1ccc(C(c2ccc(Cl)cc2)N2CCN(C(=O)Oc3ccc([N+](=O)[O-])cc3)CC2)cc1 (stereo not shown) [JW842yne]
- change in inhibitory activity against FAAH on exchange of chloro for alkyne (FAAH [7]): slight increase
- relative activity on MAGL in the brain in vivo (MAGL [3]; oral, 1-40 mg•kg^–1, 4 h, vs JW651yne and MJN110yne): less active
- dose producing strong inhibition of FAAH in brain (FAAH [8]): ≥ 10 mg•kg^–1
- cross-reactivity with FAAH (FAAH [9]): some cross-reactivity
- CES labeling in liver (carboxylesterases (CESs)): strongest CES labeling profile

SMILES: O=C(ON1C(=O)CCC1=O)N1CCN(C(c2ccc(Cl)cc2)c2ccc(Cl)cc2)CC1 [MJN110]
- relative MAGL inhibitory potency (MAGL [6]): highest
- relative ABHD6 inhibitory potency (ABHD6 [1]): highest
- other off-targets observed ([2]; below 100 μM): LYPLA1/2 being the only other off-targets

SMILES: C#Cc1ccc(C(c2ccc(Cl)cc2)N2CCN(C(=O)ON3C(=O)CCC3=O)CC2)cc1 (stereo not shown) [MJN110yne]
- lowest dose substantially inhibiting MAGL in the brain (MAGL [3]; oral, 1-40 mg•kg^–1, 4 h): 5.0 mg•kg^–1
- lowest probe concentration detecting MAGL reactivity (MAGL [10]): 10 nM
- probe concentration at which background proteome reactivity became apparent (mouse brain proteome [11]; CC-ABPP with Rh-N3, more dramatic at 100 μM): 10 µM
- degree of background proteome reactivity (mouse brain proteome [11]; CC-ABPP, concentrations up to 100 μM): highest degree of background proteome reactivity
- broader background proteome labeling in vivo (mouse brain proteome [12]): did not reveal broader background proteome labeling
- inactivation of MAGL in liver (MAGL [13]): potent inactivation
- only detectable off-target activity in brain in vivo (brain serine hydrolases): ABHD6
